The source of these data is the RNAGym collection of RNA variant scans (doi:10.1126/science.aae0568).

Variants at the floor of the assay were thinned out.

The labels stand for the following.
B1: tRNA (parent)
chain: GUUCCGUUGGCGUAAUGGUAACGCGUCUCCCUCCUAAGGAGAAGACUGCGGGUUCGAGUCCCGUACGGAACG

This data set covers variants of B1. The experiment in a line: yeast fitness relative to wild type (ratio to wild type); higher = fitter; tRNA-Arg(CCU), competitive growth, 37 C, YPD. The method in brief:
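For this measurement, the tRNA-Arg(CCU) gene was varied by chemical synthesis at a 3% per-site mutation rate across 69 sites, and each variant was placed at the native genomic locus in Saccharomyces cerevisiae. The pooled strains went through a 24-hour competition in YPD at 37°C in six parallel replicates, with amplicons from start and end populations read by 100-nucleotide paired-end sequencing. Darwinian fitness relative to wild type followed from the change in each genotype's frequency. Genotypes needed ≥ 100 starting reads, and estimates < 0.5 were set to 0.5.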
As for GUUCCGUUGGCGUAAUCGUGACGCGUCUCCCUCCUAAGGAGAAGACUGCGGGUUCGGGUCCUGUACGGAACG [G17C A20G A57G C62U], the yeast fitness is at most 0.5.

In the case of GUUCCGUUGGCGUAAUCGUAACGCGUCUCCCUCCUAAGGAGAAGACUGCGGGUUCGAGUCCCGUACGGAACG [G17C], the yeast fitness was determined as 0.7.

For the variant GUUCCGUUGGCGUAAUAGUAACGCGUCUCCCUCCUAAGGAGAAGACUGCGGGUUCGAGUUCCGUACGGAACG [G17A C60U], the yeast fitness is 0.594.

GUUCCGUUGGCGUAAUCGUCACGCGUCUCCCUCCUAAGGAGAAGACUGCGGGUUCGAGUCCCGUACGGAACG [G17C A20C]: the yeast fitness stood at 0.54.

Consider GUUCCGUUGGCGUAAUAGUAACGCGUCUCCCUCCUAAGGAGAAGAUUGCGGGUUCGAGACCCGUACGGAACG [G17A C46U U59A], for which the yeast fitness stood at 0.584.

Take GUUCCGUUGGCGUAAUAGUAACGCAUCUCCGUCCUAAGGAGAAGACUGCGGGUUCGAGUCCCGUACGAAACG [G17A G25A C31G G68A]: the yeast fitness was at most 0.5.

Turning to GUUCCGUUGGCGUAAUAGUAACGCGUCUCCCUCCUAAGGAGAAGACUGUGGGUUCGAGUCCCGUACGGAACG [G17A C49U], the yeast fitness came to 0.892.

In the case of GUUCCGUUGGCGUAAUAGUAACGCGUCUCCCUCCUAAGGAGAAGACUGGGGGUUCGAGUCCCGUACGGAACG [G17A C49G], the yeast fitness came out at 0.761.

As to GUUCCGUUGGCGUAAUAGUAACGCGUCUCCCUCCUAAGGAGAAGAGUGCGGGUCCGAGUCCCGUACGGAACG [G17A C46G U54C], the yeast fitness amounted to 0.562.

GUUCCGUUGGCGUAAUAGCAACGCGUCUCCCUCCUAAGGAGAAGACUGCGGGUUCGAGUCCCGUAUGGAACG [G17A U19C C66U]: the yeast fitness is 0.665.

For the variant GUUCCGUUGGCGUAAUAGUAACGCGUCGCCCUCCUAAGGAGAAGACUGCGGGUUCGAGUCCGGUACGGAACG [G17A U28G C62G], the yeast fitness is at most 0.5.

In the case of GUUCCGUUGGCGUAAUAGUAACGCGUCUCCCUCCUAAGGAGAAGACUGCGGGUUCGAGUCCCAUACGGAACG [G17A G63A], the yeast fitness is 0.744.

Take GUUCCGUUGGCGUAAUAGUAACGCGUCUCCCUCCUAAGGAGAAGACUGCGGGUUCGAGUCCCCUACGGAACG [G17A G63C]: the yeast fitness stood at 0.579.

Turning to GUUCCGUUGGCGUAAUAGUAACGCGUCUCCCUUCUUAGGAGAAGAAUGCGGGUUCGAGUCCCGUACGGAACG [G17A C33U A36U C46A], the yeast fitness is 0.822.

Consider GUUCCGUUGGCGUAAUAGUAACGCGUCUCCCACCUAAGGAGAAGACUGCGGGUCCGAGUCCCGUACGGAACG [G17A U32A U54C], for which the yeast fitness is at most 0.5.

Take GUUCCGUUGGCGUAAUAGUAACGCGUCUCCCUCCUAAGGAGAAGACUGCGGGUUCGAGUCGCGUACGGAACG [G17A C61G]: the yeast fitness worked out at 0.573.

As for GUUCCGUUGGCGUAAUAGUAACGCGUCUCCCUCCGAAGGAGAAGACUCCGGGUUCGAGUCCCGUAUGGAACG [G17A U35G G48C C66U], the yeast fitness amounted to 0.535.

On to GUUCCGUUGGCGUAAUCGUAACGCGUCUCCCUCCUACGGAGAAGACUGCGGGUUCGAGUCCCGUACGGAACG [G17C A37C], for which the yeast fitness is 0.644.

For GUUCCGUUGGCGUAAUAGUAACGCCUCUCCCUCCUAAGGUGAAGACUGCGGGUUCGAGUCCCGUACGGAACG [G17A G25C A40U], the yeast fitness is 0.574.

Consider GUUCCGUUGGCGUAAUAGUAACGCGUCCCCCUCCUAAGGAGCAGACAGCGGGUUCGAGUCCCGUAUGGAACG [G17A U28C A42C U47A C66U], for which the yeast fitness was at most 0.5.

In the case of GUUCCGUUGGCGUAAUAGUAACGCGCCUCCCUCCUAAGGAGAAGACUGCGGGUUCGAGUCUCGUACAGAACG [G17A U26C C61U G67A], the yeast fitness was at most 0.5.

On to GUUCCGUUGGCGUAAUAGUAACGCGUCUCCCUCUUAAGGAGAAGACAGCGGGUUCGAGUCCCGUACGCAACG [G17A C34U U47A G68C], for which the yeast fitness was at most 0.5.

With GUUCCGUUGGCGUAAUCGUUACGCGUCUCCCUCCUAAGGAGAAGACUGCGGGUACGAGUCUCGUACGGAACG [G17C A20U U54A C61U], the yeast fitness was 0.546.

In the case of GUUCCGUUGGCGUAAUACUAACGCGUCUCCCUCCUAAGCAGAAGACUGCGGGUUCGAGUCCCGUUCGGAACG [G17A G18C G39C A65U], the yeast fitness is at most 0.5.

With GUUCCGUUGGCGUAAUAGUAACGCGUCUCCCUACUAAGGAGAAGACUGCGGGUUCGAGUCCCGUACGGAACG [G17A C33A], the yeast fitness worked out at 0.53.

On to GUUCCGUUGGCGUAAUAAUAACGCGUCUCCCUCCUAAGGAGAAGACUGCGGGUUCGAGUCACGUACGGAACG [G17A G18A C61A], for which the yeast fitness was at most 0.5.

For the variant GUUCCGUUGGCGUAAUAGUAACACGUCUCCCUCCUAAGGAGAAGACUGCGGGUUCGAGUCCCGUAAGGAACG [G17A G23A C66A], the yeast fitness amounted to 0.776.

As to GUUCCGUUGGCGUAAUAGUAACGCGUCUCCCACCUAAGGAGAAGACUGCGGGUUCGAGUCCCGUACGGAACG [G17A U32A], the yeast fitness amounted to 0.691.

GUUCCGUUGGCGUAAUAGUAACGCCUCUCCCUCCUAAGGAGAAGACUGCGGGUUCGAGUCCCGUUCGGAACG [G17A G25C A65U]: the yeast fitness came out at 0.625.

As for GUUCCGUUGGCGUAAUAGAACCGCGUCUCCCUCCUAAGGAGAACACUGCGGGUUCGAGUCCCGUACGGAACG [G17A U19A A21C G44C], the yeast fitness was at most 0.5.

On to GUUCCGUUGGCGUAAUAGUAACGCGUCCCCCUCCUAAGGAGCAGACUGCGGGUUCGAGUCCCGUAUGGAACG [G17A U28C A42C C66U], for which the yeast fitness was at most 0.5.

In the case of GUUCCGUUGGCGUAAUCGUUACGCGUCUCCCUCCUAAGGAGAAGACUGCGGGUUCGAGUCCCGUAAGGAACG [G17C A20U C66A], the yeast fitness was at most 0.5.

In the case of GUUCCGUUGGCGUAAUAGUAACGCAUCUCCCUCUUAAGGAGAAGACUGCGGGUUGGAGUCCCGUACGGAACG [G17A G25A C34U C55G], the yeast fitness was found to be 0.532.

Turning to GUUCCGUUGGCGUAAUAGUAACGCGUCUCCCCCCUAGGGAGAAGACUGCGGGUUCGAGUCCCGUACGGCACG [G17A U32C A37G A69C], the yeast fitness came out at 0.5.

Take GUUCCGUUGGCGUAAUAGUAACGCGUCUCCCUCCUAAGGAGAAGACUGCGGGUUUGAGUCCCGUACGGAACG [G17A C55U]: the yeast fitness amounted to 0.681.

Take GUUCCGUUGGCGUAAUAGUAACGCGUCUCCCUCCUAAGGAGAAGACUGCGGGUUCCAGUCCCGUACGGAACG [G17A G56C]: the yeast fitness is 0.527.

With GUUCCGUUGGCGUAAUAGUAACGCGUCUCCCUCCUAAGGAGAAGAUUGCGGGUUCGAGUCCCGUCCGGAACG [G17A C46U A65C], the yeast fitness is 0.658.

In the case of GUUCCGUUGGCGUAAUAGUAACGCGUCUCCCUCGUAAGGAGAAGACUGCGGGUUCGAGUCCCGUACGGAACG [G17A C34G], the yeast fitness was 0.569.
